Measurements: ChEMBL document CHEMBL4513216, “Probing the Open Global Health Chemical Diversity Library for Multistage-Active Starting Points for Next-Generation Antimalarials” (ACS Infect Dis, 2020)

experiment: Toxicity liver stage against HepG2, at 10uM; format: cell-based; set-up: test concentration 10 uM, cell line HepG2-A16-CD81EGFP; settings: human, HepG2-A16-CD81EGFP cells; read-out: INHIBITION
Summary of the method: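 Uninfected HepG2-A16-CD81EGFP cells, 3 × 10^3 per well, 1536-well, plated on prespotted compound at 10 μM final, parasite-free screening media added to match infected plates; puromycin 10 μM positive, DMSO 0.5% negative; run in parallel with 48 h PbLuc assay at 37 °C, 5% CO2; viability by CellTiter-Glo luminescence, normalized to controls.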

SMILES	cytotoxicity at 10 µM [%]
COc1ccc(NC(=O)c2cnc(C3CCN(C(C)=O)C3)nc2C)cc1 (stereo unspecified)	-2.6
O=C(CCN1CCc2ccccc21)N1CC(C(=O)N2CCOCC2)C1	-26.7
O=C(Cc1ccsc1)N1CCC(c2noc(-c3cccnc3)n2)CC1	-18.2
O=C(c1ccc(O)nc1)N1Cc2ccccc2OC2(CCOCC2)C1	-44.2
CNC(=O)C1CN(Cc2c[nH]cn2)CCN(C2CCOCC2)C1 (stereo unspecified)	-17
Cc1ncsc1CN1CCN(C2CCOCC2)CC(C(N)=O)C1 (stereo unspecified)	14.4
COc1ccccc1CN1CCc2c(nc(-c3ccccn3)[nH]c2=O)C1	-19.7
CC(=O)N1CCCC1c1ccc(-c2c(C)noc2C)cn1 (stereo unspecified)	2.88
Cc1ccc(N2CCCN(C(=O)C(C)OCC3CC3)CC2)nn1 (stereo unspecified)	0.0479
COCc1nnc(-c2cccc(C(=O)N(C)CC(C)(C)C)c2)o1	-11.1
O=C(NCc1nncn1C1CC1)c1cccnc1Oc1ccccc1	1.57
O=C(NCc1nncn1C1CC1)c1ccccc1OCC1CC1	3.36
COc1cc(C2(C(=O)NC3CCN(CC4CC4)CC3)CC2)ccc1C	-11.2
CC1CN(C)c2ccccc2CN1C(=O)c1ccoc1 (stereo unspecified)	-2.84
CNC(=O)C(C)(C)CNC(=O)Nc1cc(C)ccn1	11.7
O=C(O)c1c(Cl)ncn1-c1cccc2ccccc12	1.76
CC1(C)CN=C(N2CCN(CC3CCCO3)CC2)S1 (stereo unspecified)	-8.41
CC(=O)NCCCC(=O)NC1(c2ccc(Cl)c(Cl)c2)CC1	-7.79
Cc1nonc1NC(=O)c1ccc(F)c(COCC2CC2)c1	18.6
CC(=O)N1CCCc2cc(NC(=O)NCCc3cnn(C)c3)ccc21	-5.42
Cc1cc(=O)c(C(=O)N(C)Cc2ccc(Cl)c(F)c2)c[nH]1	9.39
CC(=O)N1CCOC2(CCN(C(=O)c3cnoc3C)CC2)C1	-0.0788
Cc1cc(C)n(Cc2cc(C(=O)N[C@H]3CCCCNC3=O)n[nH]2)n1	5.97

SMILES	cytotoxicity at 10 µM [%]
CCCS(=O)(=O)N1CCC2(CCC(=O)N(CCc3ccccc3)C2)CC1	6.84
CCC(CO)N(Cc1cccc(-n2cccn2)c1)Cc1ccccn1 (stereo unspecified)	6.95
CC(C)c1nc(-c2ccc(=O)[nH]n2)n(-c2ccc3c(c2)OCO3)n1	6.46
COc1cccc(-c2cc(NCCN(C)C)nc3[nH]ccc23)n1	-3.97
N#Cc1ccc(CN2CCCC2Cn2cccn2)c(F)c1 (stereo unspecified)	-9.2
Cc1ccc(O)c(CNCC2CCCN2c2cccnn2)n1 (stereo unspecified)	-7.92
O=C(CCN1C(=O)CCC1=O)NCC1(c2c(F)cccc2F)CCCC1	-9.47
Cc1cccnc1NC(=O)c1ccc(-n2ncc(C#N)c2N)cc1	-9.35
Cc1cc(CNC(=O)CN2CCCC(Cn3cncn3)C2)ccc1F (stereo unspecified)	-9.92
Cc1noc(C)c1C(=O)NCc1ccc(N2CCCCCC2)nc1	2.76
CCc1[nH]ncc1C(=O)N1CCOC(c2nc(C)n[nH]2)C1 (stereo unspecified)	-8.69
O=C(CCc1ccccc1Br)NS(=O)(=O)c1ccc2c(c1)OCCO2	-10.7
Cc1cc(C)n(C2CN(CCC(=O)NC3CCCCC3)C2)n1	1.04
CN1CCN(C2CCN(CCOc3ccc(F)cc3)CC2)C1=O	-7.8
CC(C)OCCN1CCC(N2CCN(C)C2=O)CC1	-11.4
COCCN1CCC(NCc2cccc(F)c2)C1 (stereo unspecified)	-8.85
COc1c(CNCc2cnn(C)c2)c(C(C)C)nn1C	-7.39
Cc1noc(C)c1C(=O)N1CCCC1c1c(C)nn(C)c1Cl (stereo unspecified)	-12.6
Cc1ncc2c(n1)CN(Cc1noc(C3CC3)n1)CC2	-13.4
COc1ccc(CN(Cc2c[nH]cn2)CC2CCCO2)c(OC)c1 (stereo unspecified)	-26
O=C(c1cccnc1)N1CCc2ncnc(C3CCOC3)c2CC1 (stereo unspecified)	4.22
CC(C)c1nc(C2CCCNC2)no1 (stereo unspecified)	0.684
NC1CCC(n2cc(C(=O)NC3CCc4ccccc4C3)nn2)CC1 (stereo unspecified)	-4.42
